Data: the RNAGym collection of RNA variant scans (doi:10.1002/anie.201605470)

B1: Osa-1-4 twister ribozyme (parent)
chain: CCGCCUAACACUGCCAAUGCCGGUCCCAAGCCCGGAUAAAAGUGGAGGGGGCGG

Variants of: B1
Experiment: self-cleavage, relative activity (ratio to wild type); higher = more cleavage; co-transcriptional
In short: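 The 48 positions downstream of the cleavage site in a DNA template for a 54-nucleotide Oryza sativa twister ribozyme carried 97 % wild-type base and 1 % of each other base. After in vitro transcription (2 h, 37 °C) with co-transcriptional self-cleavage, the RNA was reverse-transcribed with a template-switching oligonucleotide, PCR-amplified and deep-sequenced. Relative activity is the fraction cleaved, judged by reads with or without upstream sequence and normalised to wild type.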

Row | Variant | self-cleavage
1 | CCGCCUAACACUGCCAAUGCCGGUCCCGAGCCCGGAUAAAACUGGAGGGGGCGG [A28G G42C] | 0.07
2 | CCGCCUAACACUGCCAAUGCCGGUCCCGAGCCCGGAUAAAAAUGGAGGGGGCGG [A28G G42A] | 0.1
3 | CCGCCUAACACUGCCAAUGCCGGUCCCGAGCCCGGAUAAAAUUGGAGGGGGCGG [A28G G42U] | 0.04
4 | CCGCCUAACACUGACAAUGCCGGUCCCGAGCCCGGAUAAAAGUGGAGGGGGCGG [A28G C14A] | 0.05
5 | CCGCCUAACACUGUCAAUGCCGGUCCCGAGCCCGGAUAAAAGUGGAGGGGGCGG [A28G C14U] | 0.11
6 | CCGCCUAACACUGGCAAUGCCGGUCCCGAGCCCGGAUAAAAGUGGAGGGGGCGG [A28G C14G] | 0.15
7 | CCGCCUAACACUGCCAAUGCCGGUCCCGAGUCCGGAUAAAAGUGGAGGGGGCGG [A28G C31U] | 0.08
8 | CCGCCUAACACUGCCAAUGCCGGUCCCGAGGCCGGAUAAAAGUGGAGGGGGCGG [A28G C31G] | 0.09
9 | CCGCCUAACACUGCCAAUGCCGGUCCCGAGACCGGAUAAAAGUGGAGGGGGCGG [A28G C31A] | 0.02
10 | CCGCCUAACACUGCCAAUGCCGGUCCCGAGCCCGGAUAAAAGUGGUGGGGGCGG [A28G A46U] | 0.05
11 | CCGCCUAACACUGCCAAUGCCGGUCCCGAGCCCGGAUAAAAGUGGGGGGGGCGG [A28G A46G] | 0.5
12 | CCGCCUAACACUGCCAAUGCCGGUCCCGAGCCCGGAUAAAAGUGGCGGGGGCGG [A28G A46C] | 0.04
13 | CCGCCUAACACUGCCAAUGCCGGUCCCGAGCCCGGAUAAACGUGGAGGGGGCGG [A28G A41C] | 0.13
14 | CCGCCUAACACUGCCAAUGCCGGUCCCGAGCCCGGAUAAAGGUGGAGGGGGCGG [A28G A41G] | 0.14
15 | CCGCCUAACACUGCCAAUGCCGGUCCCGAGCCCGGAUAAAUGUGGAGGGGGCGG [A28G A41U] | 0.23
16 | CCGCCUAACACUGCCAAUGCCCGUCCCGAGCCCGGAUAAAAGUGGAGGGGGCGG [A28G G22C] | 0.06
17 | CCGCCUAACACUGCCAAUGCCAGUCCCGAGCCCGGAUAAAAGUGGAGGGGGCGG [A28G G22A] | 0.14
18 | CCGCCUAACACUGCCAAUGCCUGUCCCGAGCCCGGAUAAAAGUGGAGGGGGCGG [A28G G22U] | 0.1
19 | CCGCCUAACACUGCCAAUGCCGGUCCCGAGCCCGGAUAAAAGUGGAGAGGGCGG [A28G G48A] | 0.04
20 | CCGCCUAACACUGCCAAUGCCGGUCCCGAGCCCGGAUAAAAGUGGAGCGGGCGG [A28G G48C] | 0.05
21 | CCGCCUAACACUGCCAAUGCCGGUCCCGAGCCCGGAUAAAAGUGGAGUGGGCGG [A28G G48U] | 0.04
22 | CCGCCUAACACUGCCAAUGCCGGUCUCGAGCCCGGAUAAAAGUGGAGGGGGCGG [A28G C26U] | 0.11
23 | CCGCCUAACACUGCCAAUGCCGGUCGCGAGCCCGGAUAAAAGUGGAGGGGGCGG [A28G C26G] | 0.21
24 | CCGCCUAACACUGCCAAUGCCGGUCACGAGCCCGGAUAAAAGUGGAGGGGGCGG [A28G C26A] | 0.03

Row | Variant | self-cleavage
25 | CCGCCUAAUACUGCCAAUGCCGGUCCCGAGCCCGGAUAAAAGUGGAGGGGGCGG [A28G C9U] | 0.11
26 | CCGCCUAAGACUGCCAAUGCCGGUCCCGAGCCCGGAUAAAAGUGGAGGGGGCGG [A28G C9G] | 0.29
27 | CCGCCUAAAACUGCCAAUGCCGGUCCCGAGCCCGGAUAAAAGUGGAGGGGGCGG [A28G C9A] | 0.04
28 | CCGCCUAACACUGCCAAUGCCGGUCCCGAGCCCGGAUUAAAGUGGAGGGGGCGG [A28G A38U] | 0.23
29 | CCGCCUAACACUGCCAAUGCCGGUCCCGAGCCCGGAUGAAAGUGGAGGGGGCGG [A28G A38G] | 0.22
30 | CCGCCUAACACUGCCAAUGCCGGUCCCGAGCCCGGAUCAAAGUGGAGGGGGCGG [A28G A38C] | 0.21
31 | CCGCCUAACAAUGCCAAUGCCGGUCCCGAGCCCGGAUAAAAGUGGAGGGGGCGG [A28G C11A] | 0.09
32 | CCGCCUAACAUUGCCAAUGCCGGUCCCGAGCCCGGAUAAAAGUGGAGGGGGCGG [A28G C11U] | 0.16
33 | CCGCCUAACAGUGCCAAUGCCGGUCCCGAGCCCGGAUAAAAGUGGAGGGGGCGG [A28G C11G] | 0.06
34 | CCGCCUAACACUGCCAAUGCCGGUCCCGAGCCCGGAUAAAAGUGGAGGCGGCGG [A28G G49C] | 0.04
35 | CCGCCUAACACUGCCAAUGCCGGUCCCGAGCCCGGAUAAAAGUGGAGGAGGCGG [A28G G49A] | 0.06
36 | CCGCCUAACACUGCCAAUGCCGGUCCCGAGCCCGGAUAAAAGUGGAGGUGGCGG [A28G G49U] | 0.06
37 | CCGCCUAACACUGCCAAUGCCGGUCCCGAUCCCGGAUAAAAGUGGAGGGGGCGG [A28G G30U] | 0.05
38 | CCGCCUAACACUGCCAAUGCCGGUCCCGAACCCGGAUAAAAGUGGAGGGGGCGG [A28G G30A] | 0.05
39 | CCGCCUAACACUGCCAAUGCCGGUCCCGACCCCGGAUAAAAGUGGAGGGGGCGG [A28G G30C] | 0.04
40 | CCGCCUAACACUGCCAAUGCCGGUCCCGAGCCGGGAUAAAAGUGGAGGGGGCGG [A28G C33G] | 0.05
41 | CCGCCUAACACUGCCAAUGCCGGUCCCGAGCCUGGAUAAAAGUGGAGGGGGCGG [A28G C33U] | 0.11
42 | CCGCCUAACACUGCCAAUGCCGGUCCCGAGCCAGGAUAAAAGUGGAGGGGGCGG [A28G C33A] | 0.06
43 | CCGCCUAACACUGCCAAUGCCGGUCCCGAGCCCGGAUAAAAGUGGAGGGCGCGG [A28G G50C] | 0.14
44 | CCGCCUAACACUGCCAAUGCCGGUCCCGAGCCCGGAUAAAAGUGGAGGGAGCGG [A28G G50A] | 0.28
45 | CCGCCUAACACUGCCAAUGCCGGUCCCGAGCCCGGAUAAAAGUGGAGGGGGUGG [A28G C52U] | 0.46
46 | CCGCCUAACACUGCCAAUGCCGGUCCCGAGCCCGGAUAAAAGUGGAGGGGGGGG [A28G C52G] | 0.32
47 | CCGCCUAACACUGCCAAUGCCGGUCCCGAGCCCGGAUAAAAGUGGAGGGGGAGG [A28G C52A] | 0.2
48 | CCGCCUAACACUGCCAAUGCCGGUCCCGAGCCCGGAUAAAAGUGGAUGGGGCGG [A28G G47U] | 0.07
